The source of these data is PubChem BioAssay AID449757 (Broad Institute, 2010).

Activity calls are given as the source filed them.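 How the source made its calls: active means compounds whose fitted caspase activation midpoint falls no more than tenfold above the top tested dose; inconclusive means flat fit with activity between 30 and 70 percent, or failed fit; inactive means the rest.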

The test system of this assay is MEF Flag-A1-IRES-BIM, caspase-Glo luminescence, 3 h. The assay is described as follows: caspase activation in A1/BIM-primed MEFs, dose response, A1 (Bcl2A1) inhibitor project, cell-based, alternate construct, luminescence (AID 449757). Summed up:
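Test system: Flag-A1-IRES-BIM-primed MEF cells. Technique: luminescent caspase activity measurement with CaspaseGlo reagent. Dosing: 100 nL compound added per well by pin transfer. Times: 3-h compound at 37 °C, 30-min cooling, 1-h reagent at RT. Buffer or medium: RPMI-1640 growth medium with 10% FBS.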
With `Cc1occc1-c1nnc(SCC(=O)NCCc2ccccc2)n1Cc1ccccc1`, the AC50 – broadly, the concentration giving half of the maximal activity seen – is > 35 µM (inactive).
Regarding `CCOc1cc(C(=O)CSc2nnc(CNc3ccc(Cl)cc3)o2)ccc1NC(=O)CC`, the AC50 was 15.3 µM.
With `O=C(COc1ccc(/C=N/NC(=O)c2cc3ccccc3o2)cc1Br)Nc1ccccc1` the figure was 25.3 µM; with `Cc1ccc2c(c1)C(=O)C(=O)N2Cc1ccc(Br)cc1`, > 35 µM (inactive).
With `CC1CC(C)CN(C(=O)c2ccc(-c3ccc([N+](=O)[O-])cc3)o2)C1` (configuration not stated) the figure was > 35 µM (inactive); with `CC(=O)Nc1ncnc2c1c(-c1ccc(Cl)cc1)nn2C(C)(C)C`, > 35 µM (inactive); with `Cc1cccc(Nc2nc(N)c([N+](=O)[O-])c(N3CCCC(C)C3)n2)c1` (configuration not stated), > 35 µM (inactive).
With `CC1=CC(=O)C(C(C)C)=C/C1=N/OS(=O)(=O)c1ccccc1` the figure was 6.53 µM; with `Cc1cccc(C)c1NC(=O)CSc1nc(C)c(CC(=O)c2ccc(Br)cc2)c(C)c1C#N`, 28.8 µM; with `Cc1[nH]nc2nc(SCC(=O)NCCC3=CCCCC3)n(-c3ccc(Br)cc3)c(=N)c12`, 17.1 µM.
Consider `O=[N+]([O-])/C=C/c1ccc2c(ccn2Cc2ccccc2)c1`, for which the AC50 was 13.4 µM.
As for `CCOC(=O)/C(=C\c1ccc([N+](=O)[O-])cc1)C(=O)c1cc(C(C)=O)c(Nc2ccccc2)s1`, the figure is 1.81 µM; as for `O=C(CCl)N=c1sccn1Cc1ccccc1Cl`, > 35 µM (inactive).
`COC(=O)CSc1nc(N)c2c3c(sc2n1)C(c1ccccc1)SC(c1ccccc1)C3` (configuration not stated): the AC50 is > 35 µM (inactive).
Turning to `C=CC(=O)Nc1ccc(CN2C(=O)N(c3c(Cl)c(OC)cc(OC)c3Cl)Cc3cnc(NCCCCN(CC)CC)nc32)cc1`, the AC50 was > 35 µM (inactive).
With `Cc1ccc(N(Cc2cc(=O)[nH]c3ccccc23)C(=O)CCl)cc1` the figure was > 35 µM (inactive); with `C/C1=C\[C@@H](C)C/C=C/[C@H]2[C@@H]3O[C@]3(C)[C@@H](C)[C@H]3[C@H](Cc4c[nH]c5ccccc45)NC(=O)[C@]32C(=O)/C=C/C(=O)[C@@H]1O`, 9.84 µM.
As for `O=C(Nc1ccc(Cl)cc1Cl)c1cccc(N2C(=O)C=CC2=O)c1`, the figure is 19.1 µM.
Take `O=C(Nc1ccc2oc(-c3cccc(F)c3)nc2c1)c1ccccc1F`: the AC50 was > 35 µM (inactive).
As for `N#C/C(=C\c1ccc(OCc2ccccc2)cc1)C(=O)Nc1nc2c(s1)CCN(Cc1ccccc1)C2`, the figure is > 35 µM (inactive); as for `Cn1c(=NC(=O)CCl)sc2ccccc21`, > 35 µM (inactive); as for `CCc1nc(N=Nc2c(O)[nH]c3ccccc23)c2c3c(sc2n1)CCC3`, 20.7 µM.
As for `CC(C)CC(NC(=O)c1ccc(Cl)cc1)C(=O)OCC(=O)c1ccc2c(c1)NC(=O)CO2` (configuration not stated), the figure is 5.62 µM.
As for `Cc1ccc(NC(=O)c2cc(N3C(=O)C=CC3=O)ccc2N2CCOCC2)cc1Cl`, the AC50 was 15.8 µM.
As for `O=C(NC1CCCC1)c1cccc2c1C(=O)c1ccc(/C=C/c3ccccc3)cc1S2(=O)=O`, the figure is 7.48 µM; as for `CCOC(=O)COc1ccccc1/C=C\[N+](=O)[O-]`, 10.5 µM.
Take `CC(C)(C)C1CCc2onc(C(=O)Nc3cccc(O)c3)c2C1` (configuration not stated): the AC50 is > 35 µM (inactive).
As for `Cc1nn(Cc2c(Cl)cccc2Cl)c(C)c1NC(=O)c1cn(-c2ccccc2)nc1-c1ccccc1`, the figure is 19.2 µM.
With `COc1ccc(NC(=S)NC(NC(=O)/C=C/c2ccccc2)C(Cl)(Cl)Cl)cc1` (configuration not stated) the figure was > 35 µM (inactive).
As for `Oc1[nH]c2ccc(Br)cc2c1N=NC(=S)Nc1ccc(F)cc1`, the figure is > 35 µM (inactive); as for `CCOC(=O)c1sc(NC(=O)CSc2nc(C)cc(C)c2C#N)c(C#N)c1C`, > 35 µM (inactive).
For the compound `CCc1nn(-c2cc(Oc3cccc4ccccc34)nc(-c3ccccc3)n2)c(N)c1C#N`, the AC50 was > 35 µM (inactive).
